Reference: the EternaBench riboswitch data

Tested on: MS2 coat protein
Assay: apparent Kd, MS2 coat protein; higher = weaker binding; RNA-MaP array; FMN 200 µM where present
In short: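 The apparent Kd is reported as the median of filtered per-cluster binding-curve fits. To get these curves, designs transcribed by stalled E. coli RNA polymerase on Illumina sequencing-chip clusters were titrated with SNAP-549-labelled MS2 coat protein from 0.7 or 1.5 nM, doubling to 3 µM. Titrations were run without and then with constant ligand in 100 mM Tris-HCl pH 7.5, 80 mM KCl, 4 mM MgCl2, BSA, DTT, yeast tRNA and Tween-20, and green signal was normalised to red-channel RNA signal and control-cluster median Fmax.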

[1] = designed as: OFF switch for flavin mononucleotide, no ligand
[2] = ligand present: flavin mononucleotide, designed as: OFF switch for flavin mononucleotide
[3] = designed as: ON switch for flavin mononucleotide, no ligand
[4] = ligand present: flavin mononucleotide, designed as: ON switch for flavin mononucleotide

| Sequence | apparent Kd [1] [nM] | apparent Kd [2] [nM] | apparent Kd [3] [nM] | apparent Kd [4] [nM] |
| --- | --- | --- | --- | --- |
| UCAUAAUAGAUCCUAUUUAUCUACAUGAGGAUCACCCAUGUGCAGGAUAUGCUAAAAUUAAAAUAGCAGAAGGGCAAUAUCAGC | 109 | 365 | – | – |
| ACAUGAUAUGUAGGAUAUCACAACAUGAGUUUUAUUAUUGUUAUUUAUGAUUGAGAAGGACAUUUACAUGAGGAUCACCCAUGU | 17.8 | 12.3 | – | – |
| GAGCGAGGGACAGGAUAUGCGGCGAAACUCGCCGCAGAAGGGUCGACAUGAGGAUCACCCAUGUCCUUACGCUCCAAGUAGAGG | – | – | 97 | 488 |
| AGAUAACACCAGAAGGACAUGAGGAUCACCCAUGUAGGAUAUGGGCAUCACUCGAGAAAGAUACGACCAAAAGGACACGCGAUC | – | – | 85 | 10.3 |
| CAGCCCUGAGGAUAUCCAUCCUUGUACAUGAGGAUCACCCAUGUUUUCCUCUGGGCUUUUGGAGAAGGCAGGUAUC | 78.3 | 82.3 | – | – |
| CCGGAGUCAGGAUAUACGAACAUGUCGCCAGAUGUCAAGGUACAUGAGGAUCACCCAUGUAGAAGGGAGGAGAA | 96.1 | 56.8 | – | – |
| GGACGUCUCGUUUACAUGAGGAUCACCCAUGUCGAUAGACAUGAGGAUAUGGAUCCGAAUCGGAUCCAGAAGGCAUGGACGUCC | – | – | 486 | 35 |
| UUGUUGUAUGUAGGAUAUGCAUAUUAUUAUUGUGCAGAAGGACAUGAGGAUCACCCAUGUAUAUUAUUAUUAUAUGUUAUAUAU | 30.6 | 37.4 | – | – |
| CAGUACUGAGGAUAUACAUGAGGAUCACCCAUGUGUCCUAGCUAGGAAACUAGCAUUAGUAGAAGGCAGUACUG | 18.9 | 300 | – | – |
| GAGCGAAAGCUCAAUGUCGAUAGCAGAAGGACAUGUAAUCAUGAAAUAACAUGAGGAUCACCCAUGUAGGAUAUGCUAUCGACU | 309 | 88.8 | – | – |
| AUAUUACGAGGAUAUCGUCUCUCCCACAUGAGGAUCACCCAUGUUAUCCAUGUUUCGUUUCGAGAAGGCGUAAGUU | 75.9 | 58 | – | – |
| AACCUAUUACAGAAGGCCAGCUACAUGAGGAUCACCCAUGUCGAGUCAUGGAGGAUAUGUAGUAAUUUACUCGCAGAUAAGUGC | – | – | 22.6 | 4.45 |
| CGCUGGUGACAGCAUCCAUCAAAACAUGAGGAUCACCCAUGUAGAAGGCUGUACGGUUACCGUACAGAGGAUAUACAAUGAUGG | 7.56 | 9.75 | – | – |
| ACUACUUAGUGAGGAUAUACAUAAUUUAUAACUGUAGAAGGCACAAACCUCAAUACAUGAGGAUCACCCAUGUGGUAUAUCUAU | 188 | 380 | – | – |
| GGGCUUUGGGAGAAGGUACAAUAAAUUAGGAGAACAUGAGGAUCACCCAUGUAAGGAUAUCCCAUGUUGUAUUAUGGUACAACC | 519 | 273 | – | – |
| CACACAUGAGGAUCACCCAUGUCGUGGGCGGAAAACUGUGCACAGGAUAUGGUGAGUGCAACUCACCAGAAGGGUGGUCAGGAA | – | – | 122 | 63 |
| GUCAGCUCGUGAGGAUAUACAACACUGCUUCGCCAGUGUAUUAAGAUCACAUGAGGAUCACCCAUGUAGAAGGCACGAGCUGAU | 14.4 | 216 | – | – |
| GCCAUCGCAUGAGGAUAUGGCACCGUUUCGGUGCCAGAAGGCAUGUCUUAAGACAUGAGGAUCACCCAUGUAGUUAAGAUGGCA | – | – | 860 | 56.9 |
| GCUGUGGCAUGAGGAUAUGGUCAGCUUUGCUGACCAGAAGGCAUGUCAAUAGACAUGAGGAUCACCCAUGUAGUUAACACAGCA | – | – | 572 | 40.7 |
| UCGAAACAUGAGGAUCACCCAUGUGCUCACGACAUAGGAUAUACUAGCUCGAAGAGCUGCGUAGAAGGGUGAAGUG | – | – | 45.9 | 26.8 |
| GAGCCAUCGUGAGAUGGCUAACAUACAUGAGGAUCACCCAUGUAGGAUAUCGAUUGCUUUGCAGUCGAGAAGGACAUGUUUAAU | 26.3 | 43.1 | – | – |
| CGUUUAUUUAUGGGAUUAUAUUAUGAGGAUAUCAAUAUUUAUUACAUGAGGAUCACCCAUGUUAAUGAGAAGGCAUAAUUAACG | – | – | 9.53 | 6.3 |
| GACAUGAGGAUCACCCAUGUCCUUCCAGAAGGCUGGCGCGCGAAACCUAAAUCAGUUCCGGGCACAGAGGAUAUGGGCAGUUGG | – | – | 67.2 | 14.3 |
| AAAUUCAGAGGAUAUGCGCAUAGAUAAGACUUUUUUUCUUAACAUGAGGAUCACCCAUGUAGAAGGCUGUAAUA | 18.4 | 16.7 | – | – |
| CUUCGACAUGAGGAUCACCCAUGUCAGGAUAUUGUUUAUCUGGUGUUGUCCAGAUAUGCAAGAAGGGAUGUGUG | 38.4 | 38.1 | – | – |
| CAAUUACAUGAGGAUCACCCAUGUCAGGAUAUGCGAAUUACCAGAUGAAACUUAAUAAGCAGAAGGGACUACAA | 36.3 | 49.6 | – | – |
| GGGAUGCUAGGAUAUACAUCGGGCUCCAGGAUGUUCCGGGAACAUGAGGAUCACCCAUGUAGAAGGAGCGUAUG | 80.4 | 50.6 | – | – |
| AGAACACAUGAGGAUCACCCAUGUGAGGAUAUCGAUGUCCCAGGGCGGGUGCGGGACUCGAGAAGGCACUUGGA | 41.9 | 88 | – | – |

| Sequence | apparent Kd [1] [nM] | apparent Kd [2] [nM] | apparent Kd [3] [nM] | apparent Kd [4] [nM] |
| --- | --- | --- | --- | --- |
| GUAGCAUACCGAGGAUAUUCACCGGAAAACCGGACAUGAGGAUCACCCAUGUGGCGAAAGCCUUGGGAGAAGGCGGAAUGCUAC | – | – | 135 | 19.9 |
| AGAAACUACGAGAAGGACAUAUGAUUCUUCAGAUACAUGAGGAUCACCCAUGUAGGAUAUCGUAGUUUCAGGAUCGUGAGAUCA | 14 | 97.7 | – | – |
| AUGUUGAGCAGUGUAUUAAGAUCACAUGAGGAUCACCCAUGUAGAAGGCACGAGCUGAUCGCUCGUGAGGAUAUGCAUCACUGC | 7.12 | 29.2 | – | – |
| GAGCUGUGAGGAUAUAAACCUGUGGGCUCAACCUAGCGGGUUUAGAAGGCACAUGAGGAUCACCCAUGUCCCAA | 26 | 262 | – | – |
| GAUUAACAUGAGGAUCACCCAUGUGAGGAUAUGGACUUGCCCACUUAACCAUUAGAGUCUAGAAGGCGCAUCUA | 29.4 | 25.5 | – | – |
| GUGACGAAUGUAGGAUAUGCUGAGGAAUACUCAGCAGAAGGACAUGAGGAUCACCCAUGUCAUCCUUAUAAUGAAUAACGUCAC | 13.8 | 18.3 | – | – |
| GGGCCGUAGUAGAAGGGAUAUACGAUAGGUAUAUCAGGAUAUACAUGAGGAUCACCCAUGUUCUAACAGUGAUGGUCCUCCCUA | 173 | 374 | – | – |
| GGAUCGAGUGUGAGGAUAUGCUGGUCCUUGGAUCAGCAGAAGGCACAUGAGGAUCACCCAUGUCCAAGCGGUCC | 152 | 701 | – | – |
| UUCAACGAUGAAGGAUAUCUAUGUCCAACAUGAGGAUCACCCAUGUUGAGGAUUACCUAUGUGUAGGAGAAGGUCAAUUUGACU | – | – | 7.01 | 6.51 |
| GGAUGACAAAGUCAUCCAUUACGAACAUGAGGAUCACCCAUGUAGGAUAUGCUUCUCAAAGAGAAGCAGAAGGACAUGUGUCUU | 30.1 | 157 | – | – |
| GAUUUCUAAGGAUAUACUGAUGUUCCUAAGUCUAGCGGCUCACAUGAGGAUCACCCAUGUAGAAGGUGGAGGUU | 27.8 | 30.1 | – | – |
| CCCUCACAUGAGGAUCACCCAUGUCAGGAUAUCUCACAUCGGCCUUAGGCCGAUGUCUAGAGAAGGGACGUAUC | 22.1 | 29.5 | – | – |
| ACUGACAUGAGGAUCACCCAUGUCUUGAAUAGGUCAAAUUCACAGGAUAUGCGCUUUGACAGGGCGCAGAAGGGUGAUGCAAUG | – | – | 70.2 | 11.8 |
| AUAAUUUUAUAUAUCAUAUAAAUCAGAAGGCAUAACAUGAGGAUCACCCAUGUAUAUUAUUGUUAUGAGGAUAUGAUUUAGUUA | 15.8 | 65.5 | – | – |
| UGGAGGUCAGGAUAUGCAUGGCGGGACUUGCGUCGUGGCGUGCAGAAGGGACAUGAGGAUCACCCAUGUGGAGC | 64.5 | 83.7 | – | – |
| CGCAAGUAUACAUGAGGAUCACCCAUGUCAGAUAGGGUAAUCAGAAGGUACAAUUAGAGAUAGAGUAAGGAUAUGAAAUUUGCG | – | – | 865 | 314 |
| UCCUUACUGGUCAGGAUAUACAGUCGCGGGUGGGUGUAGAAGGGACAUGAGGAUCACCCAUGUACGUUGCAGCC | 40.6 | 40.9 | – | – |
| CCCACAUGAGGAUAUCCAUCUGGAUCAGACUAGAUCCUGAUGGAGAAGGUACAUGAGGAUCACCCAUGUGUGGG | 301 | 222 | – | – |
| AAGGAGUAAGGAUAUGCUGCUCGUCACUUGCGUGAUGAGUAGCAGAAGGUACAUGAGGAUCACCCAUGUAAAGA | 27.4 | 20.1 | – | – |
| GUUUUUCCUCAUGUACAUGAGGAACAUGAGGAUCACCCAUGUAGAAGGAUUUCCCUUAAAUUAAGAUAGGAUAUACAUAUAUUU | 102 | 59.3 | – | – |
| GAGCGAAAGCUCAAUGUCGAUAGCAGAAGGACAUGAAAACAUGAAAAUACAUGAGGAUCACCCAUGUAGGAUAUGCUAUCGACU | 6.7 | 24.3 | – | – |
| GUAUAUAGUGUGAGGAUAUGCUGGUCCUUGGAUCAGCAGAAGGCACAUGAGGAUCACCCAUGUAGUUUAUUUUA | 30.6 | 89.4 | – | – |
| AGCUGCCGGUCACAUGAGGAUCACCCAUGUAACCUGCAUUCACAGGAUAUGUUGGCUCCUUGCCGGCAGAAGGGUGAAGCGCCG | – | – | 371 | 107 |
| UUCAUGUAAGGAUAUGCGGGCGGGCGCGUUUGUGUUUGUUUGUAGAAGGUACAUGAGGAUCACCCAUGUACUGG | 22 | 68.2 | – | – |
| UAUGAACAUGAGGAUCACCCAUGUGGUACGAUCACAGGAUAUCACCUCGGACGUGCGAUGUGAGAAGGGUGAUGGU | – | – | 81.6 | 29.4 |
| GUAGAUAGAUAGAAGGUAUGGUAUUAGAUUAAAUAAGGAUAUAUGAACAUGAGGAUCACCCAUGUAUUAUGGGAUAGAUAGACU | – | – | 228 | 153 |
| GAUCCUUCUGUUAGGAUAUGCUUCGGGCUUCCGCAGCAGAAGGAACAUGAGGAUCACCCAUGUCAAAUAAAAUC | 22.9 | 94.1 | – | – |
